Measured values: ChEMBL document CHEMBL3817742, “Structural Basis for the Selective Binding of Inhibitors to 6-Hydroxymethyl-7,8-dihydropterin Pyrophosphokinase from Staphylococcus aureus and Escherichia coli” (J Med Chem, 2016)
pKd: −log10 of the molar value. Calls of active or inactive are those of the source. The calls are words filed in the database; no cut-off is given here.

Assays:
[1] = molecular target: T1, 2-amino-4-hydroxy-6-hydroxymethyldihydropteridine pyrophosphokinase (Escherichia coli (strain K12), UniProt P26281); assay: Binding affinity to biotinylated Escherichia coli HPPK expressed in Escherichia coli BL21 (DE3) in presence of 1 mM ATP by SPR assay
T1 sequence (P26281 whole entry): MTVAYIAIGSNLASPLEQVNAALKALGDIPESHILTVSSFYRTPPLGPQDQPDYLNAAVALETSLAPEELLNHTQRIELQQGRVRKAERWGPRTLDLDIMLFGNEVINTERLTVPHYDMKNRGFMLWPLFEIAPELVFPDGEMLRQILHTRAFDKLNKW
Procedure, shortened: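 N-terminal His6/TEV-cleavable construct expressed in E. coli BL21(DE3), Ni-NTA purified, His-tag cleaved, then size exclusion. Minimally biotinylated via NHS-activated biotin and captured on streptavidin chip (~4900 RU). Analytes in 3-fold serial dilutions, duplicate or more; sensorgrams solvent-corrected, double-referenced.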

[2] = molecular target: T2, 2-amino-4-hydroxy-6-hydroxymethyldihydropteridin e pyrophosphokinase (Staphylococcus aureus, UniProt X5EH84); assay: Binding affinity to biotinylated Staphylococcus aureus HPPK in presence of 1 mM ATP by SPR assay
T2 sequence (X5EH84 whole entry): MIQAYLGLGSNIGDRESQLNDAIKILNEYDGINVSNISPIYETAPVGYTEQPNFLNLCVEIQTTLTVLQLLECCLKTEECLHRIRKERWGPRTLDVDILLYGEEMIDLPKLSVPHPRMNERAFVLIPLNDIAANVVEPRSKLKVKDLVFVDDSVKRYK
Procedure, shortened: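 Enzyme minimally biotinylated via maleimide-activated biotin, captured on streptavidin chip (~3800 RU). 3-fold serial dilutions, top concentration between 3 and 300 μM; 60 s contact at 30 μL·min−1, 60 s dissociation; duplicate or more; double-referenced, globally fitted where limited.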

[3] = molecular target: T3, 2-amino-4-hydroxy-6-hydroxymethyldihydropteridin e pyrophosphokinase (Staphylococcus aureus) (UniProt X5EH84); assay: Binding affinity to AMPCPP-loaded and 15N/13C-labeled Staphylococcus aureus HPPK assessed a induction of 1H-15N chemical shift perturbations by 2D 15N-FAST-HSQC NMR spectrscopy
T3 sequence (whole entry): T2 sequence (X5EH84 whole entry)

[4] = molecular target: T3, 2-amino-4-hydroxy-6-hydroxymethyldihydropteridin e pyrophosphokinase (Staphylococcus aureus); assay: Binding affinity to AMPCPP-loaded and 15N/13C-labeled Staphylococcus aureus HPPK assessed a induction of chemical shift changes in 15N HSQC spectra by HNCA triple resonance 3D NMR spectroscopy

Compound	pKd [1]	pKd [2]	Activity [3]	Activity [4]
Cc1cc(C)cc(CSc2nc3c(=O)[nH]c(N)nc3[nH]2)c1	5.16	5.64	–	–
Nc1nc2[nH]c(SCc3ccc(Br)cc3)nc2c(=O)[nH]1	5.67	6.02	–	–
Nc1nc2[nH]c(SCc3ccc(F)cc3F)nc2c(=O)[nH]1	5.85	6.59	–	–
Nc1nc2[nH]c(SCc3ccccc3F)nc2c(=O)[nH]1	–	–	Active	–
Cc1cc(F)ccc1CSc1nc2c(=O)[nH]c(N)nc2[nH]1	4.79	5.71	–	–
N#Cc1cc(F)ccc1CSc1nc2c(=O)[nH]c(N)nc2[nH]1	4.42	5.92	–	–
Nc1nc2[nH]c(SCCO)nc2c(=O)[nH]1	4.05	5.12	–	–
N#Cc1ccccc1CSc1nc2c(=O)[nH]c(N)nc2[nH]1	4.64	6.29	–	–
Nc1nc2[nH]c(SCc3ccccc3)nc2c(=O)[nH]1	–	–	Active	Active
COc1ccc(CSc2nc3c(=O)[nH]c(N)nc3[nH]2)cc1	5.66	6.28	–	–
Cc1cccc(CSc2nc3c(=O)[nH]c(N)nc3[nH]2)c1F	4.97	5.55	–	–
Nc1nc2[nH]c(SCC(=O)c3ccc(Br)cc3)nc2c(=O)[nH]1	6.15	6.24	–	–
Cc1ccccc1CSc1nc2c(=O)[nH]c(N)nc2[nH]1	5.60	6.33	–	–
N#Cc1cc(CSc2nc3c(=O)[nH]c(N)nc3[nH]2)ccc1F	5.28	5.68	–	–
N#Cc1ccc(CSc2nc3c(=O)[nH]c(N)nc3[nH]2)c(F)c1	5.57	6.23	Active	Active
Nc1nc2[nH]c(SCc3ccc(C(F)(F)F)cc3)nc2c(=O)[nH]1	–	5.71	–	–
Nc1nc2[nH]c(SCCC3OCCCO3)nc2c(=O)[nH]1	4.63	5.10	–	–
Nc1nc2[nH]c(S)nc2c(=O)[nH]1	3.80	–	–	–
COc1ccc(CSc2nc3c(=O)[nH]c(N)nc3[nH]2)c(F)c1	6.02	6.52	–	–
Nc1nc2[nH]c(SCc3cccc(C(=O)O)c3)nc2c(=O)[nH]1	4.59	5.59	–	–
Nc1nc2[nH]c(SCC(O)C(F)(F)F)nc2c(=O)[nH]1 (stereo not drawn)	4.01	5.44	–	–
Cc1ccc(C)c(CSc2nc3c(=O)[nH]c(N)nc3[nH]2)c1	4.90	5.77	–	–
CN(C)C(=O)CSc1nc2c(=O)[nH]c(N)nc2[nH]1	4.28	5.82	–	–
Cc1cccc(CSc2nc3c(=O)[nH]c(N)nc3[nH]2)c1C	5.21	6.08	–	–
Cc1cccc(CSc2nc3c(=O)[nH]c(N)nc3[nH]2)c1	5.77	6.42	–	–
Nc1nc2[nH]c(SCc3cccc(Br)c3)nc2c(=O)[nH]1	5.15	5.51	–	–
Nc1nc2[nH]c(SCC(O)CO)nc2c(=O)[nH]1 (stereo not drawn)	4.09	4.87	–	–

Compound	pKd [1]	pKd [2]	Activity [3]	Activity [4]
CCN(CC)C(=O)CSc1nc2c(=O)[nH]c(N)nc2[nH]1	4.13	4.96	–	–
Nc1nc2[nH]c(SCCN3CCCC3=O)nc2c(=O)[nH]1	–	5.10	–	–
COCCSc1nc2c(=O)[nH]c(N)nc2[nH]1	4.28	5.56	–	–
Nc1nc(O)c2[nH]c(SCc3ccc(Cl)cc3)nc2n1	5.37	5.91	–	–
Nc1nc2[nH]c(SCc3cccc([N+](=O)[O-])c3)nc2c(=O)[nH]1	5.24	5.85	–	–
CNC(=O)CSc1nc2c(=O)[nH]c(N)nc2[nH]1	4.30	5.06	–	–
Nc1nc2[nH]c(SCc3ccccc3[N+](=O)[O-])nc2c(=O)[nH]1	5.24	6.27	–	–
CC(C)CNC(=O)CSc1nc2c(=O)[nH]c(N)nc2[nH]1	4.23	4.89	–	–
Nc1nc2[nH]c(SCc3cccc(OC(F)(F)F)c3)nc2c(=O)[nH]1	5.24	5.79	–	–
Cc1cc(CSc2nc3c(=O)[nH]c(N)nc3[nH]2)ccc1F	5.00	5.44	–	–
Nc1nc2[nH]c(SCc3cccc(F)c3)nc2c(=O)[nH]1	5.59	6.66	–	–
Nc1nc2[nH]c(SCc3c(F)cccc3F)nc2c(=O)[nH]1	5.75	6.92	Active	Active
Nc1nc2[nH]c(SCc3ccccc3Cl)nc2c(=O)[nH]1	–	5.89	–	–
Nc1nc2[nH]c(SCc3ccc(F)cc3)nc2c(=O)[nH]1	5.41	6.52	–	–
Nc1nc2[nH]c(SCc3ccc(OC(F)(F)F)cc3)nc2c(=O)[nH]1	5.28	5.68	–	–
COc1ccc(C(=O)CSc2nc3nc(N)[nH]c(=O)c3[nH]2)cc1	–	–	Active	–
Nc1nc2[nH]c(SCc3cc(C(F)(F)F)cc(C(F)(F)F)c3)nc2c(=O)[nH]1	–	5.92	–	–
Cc1ccc(F)c(CSc2nc3c(=O)[nH]c(N)nc3[nH]2)c1	6.02	6.68	–	–
Nc1nc2[nH]c(SCCCO)nc2c(=O)[nH]1	4.17	5.34	–	–
Nc1nc2[nH]c(SCc3ccccc3Br)nc2c(=O)[nH]1	5.07	5.82	–	–
N#Cc1ccc(CSc2nc3nc(N)[nH]c(=O)c3[nH]2)cc1	–	–	Active	Active
N#Cc1cccc(CSc2nc3c(=O)[nH]c(N)nc3[nH]2)c1	5.46	6.11	–	–
Nc1nc2[nH]c(SCc3cccc(Cl)c3)nc2c(=O)[nH]1	5.77	6.24	–	–
CCN(C)C(=O)C(C)Sc1nc2c(=O)[nH]c(N)nc2[nH]1 (stereo not drawn)	3.92	4.34	–	–
Nc1nc2[nH]c(SCc3ccc(F)c(F)c3)nc2c(=O)[nH]1	5.70	6.54	–	–
COc1cccc(CSc2nc3c(=O)[nH]c(N)nc3[nH]2)c1	5.74	6.19	–	–
